The target of assay [1] is T1, Glucocorticoid receptor (Homo sapiens, UniProt P04150).
T1 sequence (P04150 whole entry): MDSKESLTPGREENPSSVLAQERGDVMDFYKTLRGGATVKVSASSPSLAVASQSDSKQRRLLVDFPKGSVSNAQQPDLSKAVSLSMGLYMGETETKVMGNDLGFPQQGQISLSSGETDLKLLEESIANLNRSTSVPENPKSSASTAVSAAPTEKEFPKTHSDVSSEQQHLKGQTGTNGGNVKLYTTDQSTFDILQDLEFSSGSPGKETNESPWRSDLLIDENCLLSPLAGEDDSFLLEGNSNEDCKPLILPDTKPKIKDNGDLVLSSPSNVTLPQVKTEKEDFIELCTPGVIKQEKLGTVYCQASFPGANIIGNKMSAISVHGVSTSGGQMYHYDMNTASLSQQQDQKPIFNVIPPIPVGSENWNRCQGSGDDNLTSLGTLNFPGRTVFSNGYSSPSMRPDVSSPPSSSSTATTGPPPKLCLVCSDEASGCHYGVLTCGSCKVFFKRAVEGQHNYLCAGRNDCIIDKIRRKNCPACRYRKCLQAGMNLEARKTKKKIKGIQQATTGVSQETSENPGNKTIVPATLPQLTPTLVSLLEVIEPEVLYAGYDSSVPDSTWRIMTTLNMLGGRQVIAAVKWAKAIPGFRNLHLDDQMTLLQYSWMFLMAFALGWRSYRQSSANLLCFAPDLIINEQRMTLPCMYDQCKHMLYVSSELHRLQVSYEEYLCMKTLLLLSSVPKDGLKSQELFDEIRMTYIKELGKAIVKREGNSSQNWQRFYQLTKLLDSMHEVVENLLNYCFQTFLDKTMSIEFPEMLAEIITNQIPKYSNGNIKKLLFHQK
Put plainly: Transrepression activity at glucocorticoid receptor in human A549 cells assessed as inhibition of PMA-stimulated AP1 response element by luciferase reporter gene assay. The assay is classed as cell-based. (In general: In a reporter assay the amount or activity of a reporter protein is the signal.)

The target of assay [2] is T1, Glucocorticoid receptor. Briefly: Transactivation activity at glucocorticoid receptor ligand binding domain (unknown origin) expressed in human Hela cells co-expressing GAL4 DNA binding domain assessed as NP-1-stimulated GRE activation by luciferase reporter gene assay. The assay is classed as cell-based.
The target in assay [3] is T1, Glucocorticoid receptor. Put plainly: Binding affinity to glucocorticoid receptor (unknown origin) by fluorescence assay.
In assay [4] the target is T1, Glucocorticoid receptor. Put plainly: Transrepression activity at glucocorticoid receptor in human A549 cells assessed as inhibition of IL1beta-stimulated NFkappaB-dependent E-selectin transcription by luciferase reporter gene assay. The format is cell-based.
The target in assay [5] is T2, Glucocorticoid receptor (Homo sapiens) (UniProt P04150).
T2 sequence (whole entry): T1 sequence (P04150 whole entry)
Briefly: Transrepression activity at glucocorticoid receptor in human A549 cells assessed as inhibition of PMA-stimulated AP1 response element by luciferase reporter gene assay relative to dexamethasone. The assay is classed as cell-based. The method in brief:
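Transrepression of AP-1 was run in A549 lung epithelial cells. […] Values are means of two or more experiments in triplicate.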

In assay [6] the target is T2, Glucocorticoid receptor (Homo sapiens). Briefly: Transrepression activity at glucocorticoid receptor in human A549 cells assessed as inhibition of IL1beta-stimulated NFkappaB-dependent E-selectin transcription by luciferase reporter gene assay relative to dexamethasone. The assay is classed as cell-based. The method in brief: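 In A549 lung epithelial cells, NFkB activity was induced with IL-1β (0.5 ng/ml). Inhibition was quantitated as decreased luciferase activity. […] Values are means of two or more experiments in triplicate.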

For assay [7] the target is unchanged. Put plainly: Transactivation activity at glucocorticoid receptor ligand binding domain (unknown origin) expressed in human Hela cells co-expressing GAL4 DNA binding domain assessed as NP-1-stimulated GRE activation by luciferase reporter gene assay relative to dexamethasone. The assay is classed as cell-based. In a few lines: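 HeLa line (NP-1) stably transfected with a GR-LBD chimera cloned into a GAL4 luciferase reporter was run in agonist mode. Direct GR-LBD activation was read as increased luciferase activity. […] Values are means of two or more experiments in triplicate.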

Assay [8] has the same target. Briefly: Partial agonist activity at glucocorticoid receptor (unknown origin) by fluorescence assay.

Molecules are shown by their SMILES. Calls of active or inactive are those of the source. The rule behind the calls is not given here. A value given as a limit tells only on which side of the number the result lay.

What is called EC50 is the midpoint of the concentration-response curve. The Ki is a measure of affinity in units of concentration, obtained from inhibition or displacement. Low values mean tighter binding, high ones weaker binding. In the case of `CC(CNC(=O)CC(F)(F)F)[C@@H](c1ccccc1)c1ccc2c(cnn2-c2ccc(F)cc2)c1` (stereo in doubt; 3i) [listing 1 of 2 here], the EC50 came to 7.5 nM on Glucocorticoid receptor [1] and 20.7 nM at Glucocorticoid receptor [2]. On Glucocorticoid receptor [3], this molecule returned a Ki of 2.4 nM.

As for `CCS(=O)(=O)NCC(C)[C@@H](c1ccccc1)c1ccc2c(cnn2-c2ccc(F)cc2)c1` (stereo partly drawn), the concentration giving a half-maximal response (EC50) at Glucocorticoid receptor [4] was 1.8 nM; on Glucocorticoid receptor [1] it was 4.3 nM; on Glucocorticoid receptor [2], 12.8 nM. Moreover, the Efficacy stood at 96% in assay [5], 100% in assay [6] and 111% in assay [7]. This molecule registered a Ki on Glucocorticoid receptor [3] of 0.87 nM.

Regarding `CC(C)(CNS(=O)(=O)C1CC1)[C@@H](c1ccccc1)c1ccc2c(cnn2-c2ccc(F)cc2)c1`, the EC50 at Glucocorticoid receptor [4] is 29.3 nM; on Glucocorticoid receptor [1] it was 26.8 nM; on Glucocorticoid receptor [2], 261 nM. Also, the Efficacy in assay [5] was found to be 76%; in assay [6] it was 82%; in assay [7] it was 19%. The same molecule displayed an inhibition constant (Ki) at Glucocorticoid receptor [3] of 1.15 nM.

With `CCS(=O)(=O)NCC(C)(C)[C@@H](c1ccccc1)c1ccc2c(cnn2-c2ccc(F)cc2)c1`, the EC50 at Glucocorticoid receptor [4] turned out to be 15.6 nM; at Glucocorticoid receptor [1], 28.8 nM; at Glucocorticoid receptor [2], 214 nM. Besides, the figures for the Efficacy in assay [5], in assay [6] and in assay [7] were 84%, 87% and 19%, respectively. The molecule also returned a Ki on Glucocorticoid receptor [3] of 0.72 nM.

`CC(C)(CNS(C)(=O)=O)[C@@H](c1ccccc1)c1ccc2c(cnn2-c2ccc(F)cc2)c1`: the 50% effective concentration (EC50) on Glucocorticoid receptor [4] is 19.1 nM; on Glucocorticoid receptor [1], 20.5 nM; at Glucocorticoid receptor [2], 148 nM. For the same molecule, the Efficacy in assay [5] amounted to 86%; in assay [6], 97%; in assay [7] it was 32%. Moreover, the Ki at Glucocorticoid receptor [3] was found to be 0.53 nM.

For `CC(CNS(C)(=O)=O)[C@@H](c1ccccc1)c1ccc2c(cnn2-c2ccc(F)cc2)c1` (stereo partly drawn), the EC50 is 1.4 nM at Glucocorticoid receptor [4], 8.4 nM on Glucocorticoid receptor [1] and 24 nM at Glucocorticoid receptor [2]. The Efficacy in assay [5] was found to be 100%; in assay [6], 105%; in assay [7] it was 101%. The molecule also returned a Ki on Glucocorticoid receptor [3] of 0.93 nM.

As for `CC(CNC(=O)CC(F)(F)F)[C@@H](c1ccccc1)c1ccc2c(cnn2-c2ccc(F)cc2)c1` (single isomer, unassigned) [listing 1 of 2 here], the EC50 worked out at 52 nM on Glucocorticoid receptor [1] and 374 nM on Glucocorticoid receptor [2]. In addition, the inhibitory constant (Ki) at Glucocorticoid receptor [3] was determined as 2.3 nM.

With `CC(C)C[C@@H](c1ccc2c(cnn2-c2ccc(F)cc2)c1)C(C)(C)CNC(=O)CC(F)(F)F`, the 50% effective concentration (EC50) on Glucocorticoid receptor [4] stood at 38 nM; at Glucocorticoid receptor [1], 61 nM; at Glucocorticoid receptor [2], 262 nM. The Efficacy in assay [5] is 101%; in assay [6], 96%; in assay [7] it was 81%. On Glucocorticoid receptor [3], the Ki is 1.3 nM.

As to `CCCS(=O)(=O)NCC(C)(C)[C@@H](c1ccccc1)c1ccc2c(cnn2-c2ccc(F)cc2)c1`, the results for the EC50 on Glucocorticoid receptor [4], at Glucocorticoid receptor [1] and on Glucocorticoid receptor [2] were 86 nM, 143 nM and over 10000 nM, respectively. In addition, the values for the Efficacy in assay [5] and in assay [6] were 66% and 63%, respectively. The molecule further displayed a Ki on Glucocorticoid receptor [3] of 1.51 nM.

As for `CC(=O)NCC(C)(C)[C@@H](c1ccccc1)c1ccc2c(cnn2-c2ccc(F)cc2)c1`, the concentration for a half-maximal effect (EC50) is 1150 nM at Glucocorticoid receptor [4] and over 5000 nM at Glucocorticoid receptor [1]. In addition, the Efficacy in assay [6] worked out at 58%. For the same molecule, the inhibition constant (Ki) on Glucocorticoid receptor [3] is 2.4 nM.

For `CC(C)(CNC(=O)Cc1ccccc1)[C@@H](c1ccccc1)c1ccc2c(cnn2-c2ccc(F)cc2)c1`, the Efficacy in assay [5] is 33%; in assay [7], 100%. For the same molecule, the EC50 stood at 2520 nM on Glucocorticoid receptor [1] and 977 nM on Glucocorticoid receptor [2].

With `CC(C)(CNC(=O)NCC(F)(F)F)[C@@H](c1ccccc1)c1ccc2c(cnn2-c2ccc(F)cc2)c1`, the EC50 at Glucocorticoid receptor [4] was 393 nM; at Glucocorticoid receptor [1], 252 nM; on Glucocorticoid receptor [2], over 10000 nM. Moreover, the figures for the Efficacy in assay [5] and in assay [6] were 66% and 55%, respectively. For the same molecule, the Ki at Glucocorticoid receptor [3] came to 10.2 nM.

As to `CC(C)(C)C(=O)NCC(C)(C)[C@@H](c1ccccc1)c1ccc2c(cnn2-c2ccc(F)cc2)c1`, the 50% effective concentration (EC50) on Glucocorticoid receptor [4] was 23 nM; on Glucocorticoid receptor [1] it was 78 nM; on Glucocorticoid receptor [2], 394 nM. The Efficacy was 100% in assay [5], 80% in assay [6] and 25% in assay [7]. In assay [8], the outcome was Active. The molecule also had an inhibition constant Ki at Glucocorticoid receptor [3] of 2 nM.

As to `CC(C)(CNC(=O)C(F)(F)F)[C@@H](c1ccccc1)c1ccc2c(cnn2-c2ccc(F)cc2)c1`, the EC50 on Glucocorticoid receptor [4] was 124 nM; on Glucocorticoid receptor [1] it was 725 nM; on Glucocorticoid receptor [2], over 10000 nM. Besides, the Efficacy in assay [5] was 44%; in assay [6], 39%. This molecule also gave a Ki on Glucocorticoid receptor [3] of 1.74 nM.

As for `CC(CNS(=O)(=O)CC(F)(F)F)[C@@H](c1ccccc1)c1ccc2c(cnn2-c2ccc(F)cc2)c1` (stereo partly drawn), the concentration for a half-maximal effect (EC50) came out at 0.66 nM at Glucocorticoid receptor [4], 5.2 nM on Glucocorticoid receptor [1] and 26 nM on Glucocorticoid receptor [2]. In addition, the values for the Efficacy in assay [5], in assay [6] and in assay [7] were 97%, 105% and 112%, respectively. The molecule also displayed an inhibitory constant (Ki) at Glucocorticoid receptor [3] of 1.34 nM.

For `CC(CNC(=O)CC(F)(F)F)[C@@H](c1ccccc1)c1ccc2c(cnn2-c2ccc(F)cc2)c1` (stereo in doubt; 3i) [listing 2 of 2 here], the Efficacy is 88% in assay [5] and 102% in assay [7].

For `CC(C)C[C@@H](c1ccc2c(cnn2-c2ccc(F)cc2)c1)C(C)(C)CNC(=O)NCC(F)(F)F`, the half-maximal effective concentration (EC50) on Glucocorticoid receptor [4] is 87 nM; on Glucocorticoid receptor [1] it was 118 nM; on Glucocorticoid receptor [2] it was 501 nM. For the same molecule, the Efficacy amounted to 86% in assay [5], 85% in assay [6] and 58% in assay [7]. The inhibitory constant (Ki) on Glucocorticoid receptor [3] came out at 1.42 nM.

Turning to `CC(C)C[C@@H](c1ccc2c(cnn2-c2ccc(F)cc2)c1)C(C)(C)CNC(=O)NC(C)(C)C`, the EC50 on Glucocorticoid receptor [4] is 11.3 nM; on Glucocorticoid receptor [1], 25 nM; at Glucocorticoid receptor [2], 126 nM. The Efficacy in assay [5] amounted to 100%; in assay [6], 94%; in assay [7], 86%. Also, on Glucocorticoid receptor [3], affinity was put at a Ki of 3.6 nM.

For `CC(C)(C)CC(=O)NCC(C)(C)[C@@H](c1ccccc1)c1ccc2c(cnn2-c2ccc(F)cc2)c1`, the results for the EC50 on Glucocorticoid receptor [4], on Glucocorticoid receptor [1] and on Glucocorticoid receptor [2] were 138 nM, 215 nM and over 10000 nM, respectively. Further, the Efficacy in assay [5] was found to be 62%; in assay [6] it was 46%. On Glucocorticoid receptor [3], this molecule yielded a Ki of 1.9 nM.

As to `CC(CNC(=O)CC(F)(F)F)[C@@H](c1ccccc1)c1ccc2c(cnn2-c2ccc(F)cc2)c1` (single isomer, unassigned) [listing 2 of 2 here], the Efficacy in assay [5] was found to be 84%; in assay [7], 52%.
